From ChEMBL document CHEMBL5131562, “1,3-Dioxane-Linked Novel Bacterial Topoisomerase Inhibitors: Expanding Structural Diversity and the Antibacterial Spectrum” (ACS Med Chem Lett, 2022) come the findings set out here.

Molecules are shown by their SMILES. Converted amounts (≈) assume the structure as drawn.

In the first data set the test system is Staphylococcus aureus. Description: Antibacterial activity against Staphylococcus aureus 3527 by CLSI method.
Conditions: not given
Format: functional.
With `O=c1ccc2ccc(F)c3c2n1CC3C[C@H]1OC[C@H](NCc2cc3c(cn2)OCCC3)CO1` (stereo not given in full), 0.5 µg/mL (≈ 1.11 µM) was the least that counted as inhibitory (MIC).

With `O=c1ccc2ncc(F)c3c2n1CC3C[C@H]1OC[C@H](NCc2cc3c(cn2)OCCC3)CO1` (stereo not given in full), the MIC (in general, the smallest concentration in the dilution series that meets the test's criterion for growth inhibition) is 1 µg/mL (≈ 2.21 µM).

The test system of the next data set is Staphylococcus aureus. Nature of the data set: Antibacterial activity against Staphylococcus aureus harbouring GyrA D83N mutant by CLSI method. It is filed as functional.
Conditions: not given
In turn, `O=c1ccc2ccc(F)c3c2n1CC3C[C@H]1OC[C@H](NCc2cc3c(cn2)OCCC3)CO1` (stereo not given in full) returned an MIC of 2 µg/mL (≈ 4.43 µM).

Consider `O=c1ccc2ncc(F)c3c2n1CC3C[C@H]1OC[C@H](NCc2cc3c(cn2)OCCC3)CO1` (stereo not given in full), for which 8 µg/mL (≈ 17.7 µM) was the least that counted as inhibitory (MIC).

In the next data set the test system is Staphylococcus aureus. Description: Antibacterial activity against methicillin-resistant Staphylococcus aureus USA300 by CLSI method. It is filed as functional.
Conditions: not given
On to `O=c1ccc2ccc(F)c3c2n1CC3C[C@H]1OC[C@H](NCc2cc3c(cn2)OCCC3)CO1` (stereo not given in full), for which it took 0.5 µg/mL (≈ 1.11 µM) to inhibit growth (MIC).

For `O=c1ccc2ncc(F)c3c2n1CC3C[C@H]1OC[C@H](NCc2cc3c(cn2)OCCC3)CO1` (stereo not given in full), the MIC stood at 1 µg/mL (≈ 2.21 µM).

In another data set the target is DNA gyrase (Staphylococcus aureus, UniProt P0A0K8+P20831). Description: Inhibition of Staphylococcus aureus DNA gyrase supercoiling activity incubated for 25 min by ethidium bromide/bromophenol blue staining based agarose gel electrophoresis analysis. It is filed as protein-complex assay.
Conditions: not given
On to `O=c1ccc2ccc(F)c3c2n1CC3C[C@H]1OC[C@H](NCc2cc3c(cn2)OCCC3)CO1` (stereo not given in full), for which 0.58 µM corresponded to half-maximal inhibition (IC50).

For `O=c1ccc2ncc(F)c3c2n1CC3C[C@H]1OC[C@H](NCc2cc3c(cn2)OCCC3)CO1` (stereo not given in full), the IC50 (as a rule, the midpoint of a concentration-inhibition curve) was determined as 2.1 µM.

System in another data set: not listed separately
Nature of the data set: Cytotoxicity activity against human K562 cells assessed as inhibition of cellular growth. Format: toxicity, cell-based.
Conditions: not given
The gist of the method: (§1)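 Human K562 leukemia cells were tested alongside K/VP.5, an etoposide-resistant clonal subline derived from them that has reduced levels of human topoisomerase IIα. Cell growth inhibition was expressed as an IC50.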
For the compound `O=c1ccc2ccc(F)c3c2n1CC3C[C@H]1OC[C@H](NCc2cc3c(cn2)OCCC3)CO1` (stereo not given in full), the 50% inhibitory concentration (IC50) is 109 µM.

On to `O=c1ccc2ncc(F)c3c2n1CC3C[C@H]1OC[C@H](NCc2cc3c(cn2)OCCC3)CO1` (stereo not given in full), for which the IC50 came out at 268 µM.

The test system of the next data set is Neisseria gonorrhoeae. Description: Antimicrobial activity against Neisseria gonorrhoeae K strain harbouring type 2 topoisomerase GyrA S91F, D95N and ParC S87R, S88P mutant incubated for 20 to 24 hrs by CLSI protocol based broth microdilution method. It is filed as functional. As to conditions: time 20-24 hrs. A general note: In broth dilution the organism is exposed to a series of concentrations in liquid medium.
As for `O=c1ccc2ccc(F)c3c2n1CC3C[C@H]1OC[C@H](NCc2cc3c(cn2)OCCC3)CO1` (stereo not given in full), inhibition of growth (MIC) required 0.5 µg/mL (≈ 1.11 µM).

On to `O=c1ccc2ncc(F)c3c2n1CC3C[C@H]1OC[C@H](NCc2cc3c(cn2)OCCC3)CO1` (stereo not given in full), for which the minimal inhibitory concentration (MIC) is 1 µg/mL (≈ 2.21 µM).

A further data set concerns Staphylococcus aureus. Description: Selectivity ratio of IC50 for inhibition of Staphylococcus aureus DNA topoisomerase 4 decatenation activity to IC50 for inhibition of Staphylococcus aureus DNA gyrase supercoiling activity.
Conditions: not given
For the compound `O=c1ccc2ccc(F)c3c2n1CC3C[C@H]1OC[C@H](NCc2cc3c(cn2)OCCC3)CO1` (stereo not given in full), the Ratio IC50 is 5.

Take `O=c1ccc2ncc(F)c3c2n1CC3C[C@H]1OC[C@H](NCc2cc3c(cn2)OCCC3)CO1` (stereo not given in full): the Ratio IC50 was 0.76.

System in a further data set: not listed separately
Description: Metabolic stability in mouse liver microsomes assessed as half life. Format: ADME, Microsome.
Conditions: not given
(Microsomes from liver hold many membrane-bound enzymes, among them those of drug oxidation.)
`O=c1ccc2ccc(F)c3c2n1CC3C[C@H]1OC[C@H](NCc2cc3c(cn2)OCCC3)CO1` (stereo not given in full): the half-life (commonly how long it takes for the measured level to halve) stood at 3.64 min.

`O=c1ccc2ncc(F)c3c2n1CC3C[C@H]1OC[C@H](NCc2cc3c(cn2)OCCC3)CO1` (stereo not given in full): the half-life is 18.3 min.

A further data set deals with Voltage-gated inwardly rectifying potassium channel KCNH2 (Homo sapiens, UniProt Q12809). Description: Inhibition of hERG cardiac ion channel. Format: toxicity.
Conditions: not given
In a few lines:
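hERG channel inhibition was run by a contract lab. […] Determinations were made in duplicate or triplicate (n = 2 or 3).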
As for `O=c1ccc2ccc(F)c3c2n1CC3C[C@H]1OC[C@H](NCc2cc3c(cn2)OCCC3)CO1` (stereo not given in full), inhibition was half-maximal at 53 µM (IC50).

The compound `O=c1ccc2ncc(F)c3c2n1CC3C[C@H]1OC[C@H](NCc2cc3c(cn2)OCCC3)CO1` (stereo not given in full) yielded an IC50 of 125 µM.

Another data set has as its system Neisseria gonorrhoeae. Nature of the data set: Antimicrobial activity against wild type Neisseria gonorrhoeae V strain harbouring type 2 topoisomerase GyrA S91F, D95G and ParC S87R mutant incubated for 20 to 24 hrs by CLSI protocol based broth microdilution method. It is filed as functional. As to conditions: time 20-24 hrs.
For `O=c1ccc2ccc(F)c3c2n1CC3C[C@H]1OC[C@H](NCc2cc3c(cn2)OCCC3)CO1` (stereo not given in full), the minimum inhibitory concentration (MIC) was not above 0.03 µg/mL.

`O=c1ccc2ncc(F)c3c2n1CC3C[C@H]1OC[C@H](NCc2cc3c(cn2)OCCC3)CO1` (stereo not given in full) registered a minimum inhibitory concentration (MIC) not above 0.03 µg/mL.

The next data set concerns Neisseria gonorrhoeae. Nature of the data set: Antimicrobial activity against wild type Neisseria gonorrhoeae O strain incubated for 20 to 24 hrs by CLSI protocol based broth microdilution method. The conditions noted are these: time 20-24 hrs. It is filed as functional.
Compound `O=c1ccc2ccc(F)c3c2n1CC3C[C@H]1OC[C@H](NCc2cc3c(cn2)OCCC3)CO1` (stereo not given in full) registered a minimal inhibitory concentration (MIC) of 0.5 µg/mL (≈ 1.11 µM).

Turning to `O=c1ccc2ncc(F)c3c2n1CC3C[C@H]1OC[C@H](NCc2cc3c(cn2)OCCC3)CO1` (stereo not given in full), 2 µg/mL (≈ 4.42 µM) was the least that counted as inhibitory (MIC).

A further data set has as its system Staphylococcus aureus. Description: Antibacterial activity against cystic fibrosis isolate Staphylococcus aureus by CLSI method.
Conditions: not given
It is filed as functional.
`O=c1ccc2ccc(F)c3c2n1CC3C[C@H]1OC[C@H](NCc2cc3c(cn2)OCCC3)CO1` (stereo not given in full) registered an MIC not above 0.25 µg/mL.

On to `O=c1ccc2ncc(F)c3c2n1CC3C[C@H]1OC[C@H](NCc2cc3c(cn2)OCCC3)CO1` (stereo not given in full), for which it took 0.5 µg/mL (≈ 1.11 µM) to inhibit growth (MIC).

System in another data set: not listed separately
Description: Cytotoxicity activity against human K/VP.5 cells assessed as inhibition of cellular growth. Format: toxicity, cell-based.
Conditions: not given
The gist of the method:
as §1
`O=c1ccc2ccc(F)c3c2n1CC3C[C@H]1OC[C@H](NCc2cc3c(cn2)OCCC3)CO1` (stereo not given in full): the IC50 stood at 85 µM.

With `O=c1ccc2ncc(F)c3c2n1CC3C[C@H]1OC[C@H](NCc2cc3c(cn2)OCCC3)CO1` (stereo not given in full), the IC50 stood at 187 µM.

A further data set has as its system Neisseria gonorrhoeae. Nature of the data set: Antimicrobial activity against wild type Neisseria gonorrhoeae ATCC 49226 incubated for 20 to 24 hrs by CLSI protocol based broth microdilution method. As to conditions: time 20-24 hrs. Format: functional.
In turn, `O=c1ccc2ccc(F)c3c2n1CC3C[C@H]1OC[C@H](NCc2cc3c(cn2)OCCC3)CO1` (stereo not given in full) showed an MIC of 0.25 µg/mL (≈ 0.554 µM).

Turning to `O=c1ccc2ncc(F)c3c2n1CC3C[C@H]1OC[C@H](NCc2cc3c(cn2)OCCC3)CO1` (stereo not given in full), the MIC is 2 µg/mL (≈ 4.42 µM).

For a further data set, the system named is Staphylococcus aureus. Description: Antibacterial activity against Staphylococcus aureus ATCC 29213 by CLSI method. It is filed as functional.
Conditions: not given
Compound `O=c1ccc2ccc(F)c3c2n1CC3C[C@H]1OC[C@H](NCc2cc3c(cn2)OCCC3)CO1` (stereo not given in full) registered a minimal inhibitory concentration (MIC) not above 0.25 µg/mL.

With `O=c1ccc2ncc(F)c3c2n1CC3C[C@H]1OC[C@H](NCc2cc3c(cn2)OCCC3)CO1` (stereo not given in full), the MIC came to 0.25 µg/mL (≈ 0.553 µM).

For another data set, the target named is Topoisomerase IV (Staphylococcus aureus, UniProt P0C1S7+P0C1U9). Nature of the data set: Inhibition of Staphylococcus aureus DNA topoisomerase 4 decatenation activity using kDNA as substrate incubated for 10 to 20 min by ethidium bromide/bromophenol blue staining based agarose gel electrophoresis analysis.
Conditions: not given
It is filed as protein-complex assay.
Compound `O=c1ccc2ccc(F)c3c2n1CC3C[C@H]1OC[C@H](NCc2cc3c(cn2)OCCC3)CO1` (stereo not given in full) had an IC50 of 2.9 µM.

Regarding `O=c1ccc2ncc(F)c3c2n1CC3C[C@H]1OC[C@H](NCc2cc3c(cn2)OCCC3)CO1` (stereo not given in full), the IC50 came to 1.6 µM.

The test system of a further data set is Neisseria gonorrhoeae. Description: Antimicrobial activity against wild type Neisseria gonorrhoeae Y strain harbouring type 2 topoisomerase GyrA S91F, D95G and ParC S87R mutant incubated for 20 to 24 hrs by CLSI protocol based broth microdilution method. Format: functional. As to conditions: time 20-24 hrs.
Compound `O=c1ccc2ccc(F)c3c2n1CC3C[C@H]1OC[C@H](NCc2cc3c(cn2)OCCC3)CO1` (stereo not given in full) yielded an MIC not above 0.03 µg/mL.

Compound `O=c1ccc2ncc(F)c3c2n1CC3C[C@H]1OC[C@H](NCc2cc3c(cn2)OCCC3)CO1` (stereo not given in full) displayed an MIC of 0.25 µg/mL (≈ 0.553 µM).

The next data set has as its system Neisseria gonorrhoeae. Nature of the data set: Antimicrobial activity against wild type Neisseria gonorrhoeae F strain incubated for 20 to 24 hrs by CLSI protocol based broth microdilution method. Format: functional. The conditions noted are these: time 20-24 hrs.
Take `O=c1ccc2ccc(F)c3c2n1CC3C[C@H]1OC[C@H](NCc2cc3c(cn2)OCCC3)CO1` (stereo not given in full): the minimum inhibitory concentration (MIC) was not above 0.03 µg/mL.

Consider `O=c1ccc2ncc(F)c3c2n1CC3C[C@H]1OC[C@H](NCc2cc3c(cn2)OCCC3)CO1` (stereo not given in full), for which 0.12 µg/mL (≈ 0.265 µM) was the least that counted as inhibitory (MIC).

Another data set concerns Neisseria gonorrhoeae. Nature of the data set: Antimicrobial activity against Neisseria gonorrhoeae G strain harbouring type 2 topoisomerase GyrA S91F and ParE G410V mutant incubated for 20 to 24 hrs by CLSI protocol based broth microdilution method. Format: functional. As to conditions: time 20-24 hrs.
The compound `O=c1ccc2ccc(F)c3c2n1CC3C[C@H]1OC[C@H](NCc2cc3c(cn2)OCCC3)CO1` (stereo not given in full) gave a minimum inhibitory concentration (MIC) of 2 µg/mL (≈ 4.43 µM).

On to `O=c1ccc2ncc(F)c3c2n1CC3C[C@H]1OC[C@H](NCc2cc3c(cn2)OCCC3)CO1` (stereo not given in full), for which the MIC was determined as 8 µg/mL (≈ 17.7 µM).

The test system of a further data set is Neisseria gonorrhoeae. Description: Antimicrobial activity against wild type Neisseria gonorrhoeae P strain incubated for 20 to 24 hrs by CLSI protocol based broth microdilution method. It is filed as functional. As to conditions: time 20-24 hrs.
For the compound `O=c1ccc2ccc(F)c3c2n1CC3C[C@H]1OC[C@H](NCc2cc3c(cn2)OCCC3)CO1` (stereo not given in full), it took 1 µg/mL (≈ 2.21 µM) to inhibit growth (MIC).

The compound `O=c1ccc2ncc(F)c3c2n1CC3C[C@H]1OC[C@H](NCc2cc3c(cn2)OCCC3)CO1` (stereo not given in full) registered an MIC of 2 µg/mL (≈ 4.42 µM).
